Only some compounds are listed: those with a hit (about 4.1% of all), similar ones and a draw of the others.
KCNQ1 act – human KCNQ1 channel potentiation or activation | 0.35% of 310,000 active | P51787 | CHO-K1 KCNQ1, thallium flux FluxOR fluorescence; stronger effect = higher value | B-score at 10 µM;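 active means fluorescence ratio B-score, a plate-corrected score, at least three library SD, with initial intensity B-score within 5 SD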
Target sequence (P51787 whole entry, looked up): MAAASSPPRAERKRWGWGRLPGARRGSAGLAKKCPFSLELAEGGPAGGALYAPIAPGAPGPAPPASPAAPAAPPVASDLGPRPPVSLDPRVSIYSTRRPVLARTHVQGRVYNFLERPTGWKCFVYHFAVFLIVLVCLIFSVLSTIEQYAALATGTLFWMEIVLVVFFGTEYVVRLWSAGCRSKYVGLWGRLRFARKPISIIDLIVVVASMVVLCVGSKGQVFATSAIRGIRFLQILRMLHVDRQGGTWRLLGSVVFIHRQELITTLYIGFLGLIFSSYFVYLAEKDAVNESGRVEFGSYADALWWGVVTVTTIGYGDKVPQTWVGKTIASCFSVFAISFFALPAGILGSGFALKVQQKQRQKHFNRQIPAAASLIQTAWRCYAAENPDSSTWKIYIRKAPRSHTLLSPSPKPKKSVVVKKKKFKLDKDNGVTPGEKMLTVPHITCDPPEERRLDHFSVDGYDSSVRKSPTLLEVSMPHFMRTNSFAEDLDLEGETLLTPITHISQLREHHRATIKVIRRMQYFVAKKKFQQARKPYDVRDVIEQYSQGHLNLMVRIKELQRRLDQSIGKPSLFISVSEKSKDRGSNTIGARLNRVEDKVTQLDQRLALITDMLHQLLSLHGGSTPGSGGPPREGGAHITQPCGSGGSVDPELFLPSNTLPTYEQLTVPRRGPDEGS
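Material: CHO-K1 cells stably expressing KCNQ1. Medium: assay buffer for compound exposure, DMSO matched across wells. Reagent: K+/Tl+ depolarizing stimulus. Compound dosing: single-concentration screen. Times: 37 °C overnight plating, 90-min dark dye load, 20-min compound pretreatment. Technique: FluxOR Tl+ flux fluorescence.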
hERG rescue – compounds protecting human hERG from proarrhythmic drug block; Q12809; CHO-hERG, FluxOR thallium flux, dofetilide IC70 present; activation (rescue from dofetilide block), less the hit threshold, % at 10 µM; 0.51% of 310,000 active; AID 1511;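 active means activation above the mean of controls blocked by dofetilide plus 5 SD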;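 further: thallium influx through hERG after potassium depolarization seen as dye fluorescence rise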
KCNK9 inh – blocks the human KCNK9 two-pore domain potassium channel. 1.2% of 310,000 active. AID 488922. HEK293 KCNK9, FluxOR thallium flux fluorescence; stronger effect = lower value. B-score at 10 µM. Q9NPC2;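 active means ratio B-score over 3 SD below the library mean, with starting fluorescence within 5 SD of its mean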;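 further: negative B-score means less thallium flux so channel inhibition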
KCNK3 block – human KCNK3 channel inhibition, primary screen; CHO-KCNK3 thallium flux, FluxOR fluorescence; stronger effect = lower value; B-score at 10 µM; 0.84% of 340,000 active; AID 602410;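 active means B-score under library mean minus 4 SD, starting fluorescence ratio at most library mean plus 5 SD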;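 further: more negative B-score means stronger inhibition of thallium flux through KCNK3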
KCNQ1 inh – human KCNQ1 channel inhibition; P51787; B-score at 10 µM; CHO-K1 KCNQ1, FluxOR thallium flux fluorescence; stronger effect = higher value; AID 2642; 1.3% of 310,000 active;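 active means compounds whose thallium flux B-score, printed positive for inhibition, exceeds three library SD while starting fluorescence stays within three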;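 further: channel opened by potassium depolarization with thallium stimulus after 20 min compound exposure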
Cl transport mod – KCC2 (human) Cl- transport modulation. Q9H2X9. KCC2 cells, thallium flux FluoZin-2 fluorescence. B-score of Tl+ flux slope (higher = more flux/activation; lower = inhibition) at 10 µM. 2.2% of 190,000 active;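 active means thallium flux slope and its plate-corrected score both differing from the plate sample mean at a set confidence after two filtering rounds, in either direction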;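 further: slope of fluorescence scaled to starting intensity during 10 to 20 s after thallium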
Active calls of the source: *; i = inactive; x = no result given.

SMILES	KCNQ1 act	hERG rescue	KCNK9 inh	KCNK3 block	KCNQ1 inh	Cl transport mod
COc1ccccc1C(=O)N1[C@@H](C(C)C)COc2cc(Br)ccc2S1(=O)=O	x	x	x	i	x	x
O=c1oc2cc(Cl)ccc2n1CSc1nc2ccccc2s1	i	-8	-6.6*	i	i	-0.19
Cc1cccc(NC(=S)NC(=O)c2ccco2)n1	i	-6	i	i	i	28*
Cc1[nH]n(-c2ccccc2)c(=O)c1N=Nc1ccc2c(c1)OCCO2	i	-2	i	i	i	0.95
Cc1ccc2nc(NC(=O)c3cccs3)sc2c1	x	x	x	i	x	1.4
CN(Cc1nc2ccccc2n1C)C(=O)c1ccco1	i	-7	i	i	i	x
COc1cc2cc(CN(Cc3cccs3)C(=S)Nc3cccc(C)c3)c(=O)[nH]c2cc1OC	i	-11	i	x	7*	-0.45
CCCCCCN1C=CC(=C/C=C(\C#N)C(=O)OCC)C=C1	i	-7	i	i	10*	i
CCOC(=O)[C@H]1[C@H]2COc3ccc(Br)cc3[C@@H]2N2C(=O)c3c(C)cc(C)cc3NC(=O)[C@@]12C	x	x	x	i	x	x
O=C(/C(=C/O)N=Nc1ccccc1)c1ccc(Cl)cc1	i	-7	i	i	i	0.35
O=C(NC(=S)NC1CCCc2ccccc21)c1ccc(F)cc1 (stereo not given)	9*	-8	i	i	i	x
NC(=NC(=O)c1ccc(OC(F)(F)F)cc1)c1ccc(C(F)(F)F)cn1	i	-2	i	i	i	0.13
Cc1nnc(SCC(=O)Nc2c(Cl)cccc2Cl)n(N)c1=O	i	-14	i	i	i	x
CCOC(=O)C1=C(O)c2ccccc2C(=O)/C1=C\c1ccc(CC)cc1	8*	2	i	i	i	x
CCc1ccc(NC(=O)c2ccccc2Br)cc1	i	-12	-7.4*	i	i	-2.3
Cc1cccc(CSCCNC(=O)CN2C(=O)c3ccccc3S2(=O)=O)c1	i	-5	i	i	i	x
CC(Oc1ccc(Br)cc1)C(=O)Nc1ccc(S(=O)(=O)N(C)C2CCN(C)CC2)cc1 (stereo not given)	10*	-16	i	i	i	x
CNC(=O)CN(c1cccc2ccccc12)S(C)(=O)=O	i	7.0*	i	i	i	0.79
Cn1cc(/C=C2\SC(=S)N(NC(=O)c3ccccc3Cl)C2=O)c2ccccc21	x	x	x	i	x	-5.3*
O=C(O)c1ccc(-c2nc(-c3ccccc3)cs2)cc1	i	-16	i	i	i	-1.9
CSC(=S)N/N=C/c1ccc(N(C)C)cc1	9*	-11	i	i	i	61*
CN1C(=O)C2(OCC(CO)([N+](=O)[O-])CO2)c2ccccc21 (stereo not given)	i	-8	i	i	i	x
CCCCN1C2=C(C(=O)CCC2)C(c2ccc(Cl)c(Cl)c2)C2=C1c1ccccc1C2=O (stereo not given)	i	-9	i	-9.9*	i	x
CCOc1ccc(C2C(C(=O)OC)=C(C)N=C3SCCC(=O)N32)cc1OCC (stereo not given)	i	-5	i	-8.8*	i	-0.46
O=C1NC(=O)/C(=C/c2ccc(N3CCOCC3)o2)N1	i	-6	i	i	i	0.55
SMILES	KCNQ1 act	hERG rescue	KCNK9 inh	KCNK3 block	KCNQ1 inh	Cl transport mod
CCCCC(=O)Nc1nc(C)c(-c2csc(Nc3cc(Cl)ccc3OC)n2)s1	i	-9	-7.5*	i	7*	-1.2
Cc1nnc(SCC(=O)c2cc(C)n(C3CC3)c2C)s1	i	2	i	i	i	0.0047
CC(=O)c1cccc(NC(=O)C(OC(=O)c2ccccc2NS(=O)(=O)c2cccs2)c2ccccc2)c1 (stereo not given)	i	-10	-7*	i	i	1
CCOc1cccc(-c2nnc3sc(COc4ccc(C)cc4)nn23)c1	i	-8	i	i	i	0.055
CCN(C(=O)c1cn(C)c(=O)c2ccccc12)c1ccccc1F	i	-8	i	i	i	x
NC(=O)C1CCCN(C(=O)CCC(=O)c2cccs2)C1 (stereo not given)	x	x	x	i	x	x
COc1cccc(NC(=O)c2ccccc2OCc2c(C)noc2C)c1	x	x	x	-11*	x	x
O=C(c1ccccc1)C1CC=CCC1C(=O)c1ccccc1 (stereo not given)	x	x	x	i	x	x
O=C(NC(=S)N1CCc2ccccc21)c1ccccc1	i	24*	i	i	i	51*
CCCn1c(=O)c(C(=O)NCc2ccncc2)c(O)c2ccccc21	i	-4	i	i	i	-1.1
Cc1ccc(C2c3sc(=O)[nH]c3SC3C(=O)NC(=O)C32)cc1 (stereo not given)	i	-2	i	i	i	-6.8*
CC1CCCN(C(=O)C2CCCN(S(=O)(=O)c3cccc4nsnc34)C2)C1 (stereo not given)	i	-7	i	i	i	x
COc1ccc(NC(=S)NC(NC(=O)c2cccc3ccccc23)C(Cl)(Cl)Cl)c([N+](=O)[O-])c1 (stereo not given)	i	-2	-6.9*	i	i	0.25
COc1cc(/C=N/NC(=O)c2cc(-c3cccs3)nc3ccccc23)ccc1O	i	-22	i	i	i	-0.014
CC(=O)C1=NN(c2ccccc2)C(c2ccc3c(c2)OCO3)N1c1ccc(N2CCOCC2)cc1 (stereo not given)	i	-8	i	i	i	-0.29
CCCN1C=CC(=C/C=C(\C#N)C(=O)OCC)C=C1	i	-30	i	x	12*	i
CCCCOn1c(C)c(C(=O)OCC)c2c3no[n+]([O-])c3ccc21	i	-1	i	i	i	-0.31
CCOC(=O)CCN(C(=S)Nc1ccccc1)C1CCCCC1	x	x	x	i	x	x
O=C(NC1CCCCC1)c1cccc(N2C(=O)CCC2=O)c1	x	x	x	i	x	x
O=C(Cn1c(=O)c2c(ncn2Cc2ccccc2)n(Cc2ccccc2)c1=O)N1CCc2ccccc21	7*	-9	i	i	i	x
Cc1ccc(S[C@@H](CCN2CC[C@H](C(C)(C)C)CCC2=O)c2ccccc2)cc1	i	-6	i	i	7*	x
Cc1ccc(NS(=O)(=O)c2cc([N+](=O)[O-])ccc2NNC(=S)Nc2cc(C)ccc2C)c(C)c1	i	-12	i	i	6*	-0.61
Cc1ccc(CNC(=O)Cc2csc(Nc3nc(=S)[nH]c4ccccc34)n2)cc1	i	-3	i	x	i	9.7*

Screening data: PubChem BioAssay, several laboratories
